# From PubChem
# S100A4 inh HTS: blocks human S100A4 binding to myosin IIA peptide | AID 652163 | 0.14% of 360,000 active | inhibition, % at 10.7 µM | S100A4/TAMRA-MyoIIA peptide fluorescence polarization;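 active = mean inhibition of at least 70% across replicates, with every replicate also reaching that level; inconclusive = mean inhibition reaches 70% but some replicates fall short; inactive = mean inhibition below 70%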
# Target sequence (P26447 whole entry, looked up): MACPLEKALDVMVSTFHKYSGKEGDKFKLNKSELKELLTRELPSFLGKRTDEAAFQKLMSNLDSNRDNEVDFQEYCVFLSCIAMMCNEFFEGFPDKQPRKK
#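 Material: S100A4 monomer protein / Buffer or medium: 50 mM HEPES pH 7.2, 10 mM CaCl2, 100 mM KCl / Times: 5 min incubation before reading / Benchmarks: neutral control DMSO, positive control TFP / Reagent: labelled myosin peptide probe, 5 nM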
# XiGFP reactiv: reactivates the inactive X chromosome in mouse fibroblasts; XiGFP mouse fibroblasts, % GFP-positive cells imaging, 3 d; cells co-treated with 5-aza-dC sensitizer; scaled so ellipticine positive control = 100%; AID 743238; 0.055% of 360,000 active; activation, % at 7.58 µM;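 active = mean normalized replicate activation at least 10% and every replicate at or above 10%; inconclusive = only one of the two criteria met; inactive = mean below 10% and not all replicates reach 10%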;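 also: 0% = median of on-plate neutral control wells and 100% = ellipticine 6 µM median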
#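 material = 68-5-11 XiGFP fibroblast line | medium = DMEM plus 5-aza-dC sensitizer | schedule = 3 days compound exposure | benchmarks = positive control ellipticine, 6 µM final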
# DENV2 CPE rescue: DENV2-induced cell death inhibition; DENV2-infected cells, cytopathic effect rescue, plate reader; CPE inhibition, % at 9.99 µM; 1.7% of 350,000 active; in the data active = CPE inhibition above about 20%, passing the limit was not always enough; inconclusive = no clear call, values can overlap the other calls; tested in BHK-21 cells;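 also: 0% = median of neutral control wells and 100% = median of positive control wells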
# E-selectin induc: E-selectin induction on HUVECs; HUVEC E-selectin immunofluorescence imaging; normalized: neutral wells 0, TNF-alpha wells 100; activation, % at 7.58 µM; 0.37% of 260,000 active; P16581; AID 686992;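 active = mean E-selectin-positive cell signal at least 10% of the positive control, reached in at least 60% of replicates, without over 20% cell loss; inconclusive = no rule given, readout overlaps actives, possibly toxicity-flagged; inactive = the rest, including those meeting only one limit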
#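 Material: HUVEC primary endothelial cells; Amount: 3,000 cells per well; Dosing: single concentration; Medium: EGM-2 growth medium on 0.1% gelatin-coated wells; Read-out basis: percent E-selectin-positive cells; Signal: immunofluorescence imaging; Control set: TNF-alpha, DMSO.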
# * hit, by the source's call; ? = inconclusive; . = not tested or not shown; ! = not confirmed by another sample. Sampled rows, rich in hits. Any-hit rate of the full collection: about 2%.
SMILES,S100A4 inh HTS,XiGFP reactiv,DENV2 CPE rescue,E-selectin induc
Cc1cccnc1NC(=O)c1cccc(S(=O)(=O)N2CCCC2)c1,-1,0,31*,.
Cc1ccc(CNC(=O)CSc2ccc(-c3ccccn3)nn2)cc1,0,0,-2,1
C[C@@H]1CN([C@@H](C)CO)C(=O)Cc2cc(NC(=O)Nc3ccccc3)ccc2O[C@@H]1CN(C)S(=O)(=O)c1cn(C)cn1,9,-1,8,1
C/C=C/c1ccc([C@H]2[C@@H](CO)N(C(=O)CC)C23CN(C(=O)c2ccccc2)C3)cc1,3,0,29*,0
CC(C)NC(=O)N(C)C[C@H]1Oc2ccc(NC(=O)CCC(F)(F)F)cc2CC(=O)N([C@H](C)CO)C[C@H]1C,2,0,-5,20
O=C(CSC(=S)N1CCCC1)c1ccccc1,3,0,-3,0
Cc1noc(C)c1NC(=O)Nc1ccc2c(c1)CC(=O)N([C@@H](C)CO)C[C@H](C)[C@H](CN(C)Cc1ccc(Oc3ccccc3)cc1)O2,.,0,4,399*
COc1ccc(NC(=O)COC(=O)Cc2c[nH]c3ccccc23)cc1Cl,-3,0,-8,0
CCC(=O)N[C@H]1CC[C@H](CC(=O)NCC2CC2)O[C@@H]1CO,-2,0,-4,0
COc1ccc2c3c(n(C)c2c1)[C@@H](CO)N(C(C)=O)CC31CCN(C(=O)c2cnccn2)CC1,-1,0,23*,0
Cc1ccc(S(=O)(=O)Nc2ccc3c(c2)C(=O)N([C@H](C)CO)C[C@H](C)[C@@H](CN(C)S(C)(=O)=O)OCCCC[C@H](C)O3)cc1,-5,0,57*,0
C[C@@H]1CN([C@@H](C)CO)C(=O)Cc2cc(NC(=O)CCCCCC(=O)Nc3ccccc3N)ccc2O[C@@H]1CN(C)C(=O)Nc1ccc2c(c1)OCO2,27,0,-6,181*
FC(F)(F)c1cccc(-c2cc3nc(NCCCn4ccnc4)ccn3n2)c1,2,0,-3,0
COc1ccc(S(=O)(=O)N(C)C[C@@H]2Oc3ccc(NS(=O)(=O)c4ccc(F)cc4)cc3CC(=O)N([C@@H](C)CO)C[C@@H]2C)cc1,-3,-1,1,1
CCCN(C)C[C@@H]1Oc2cc(C#CC3CCCC3)ccc2S(=O)(=O)N([C@H](C)CO)C[C@@H]1C,6,.,?,.
C[C@@H]1CN([C@@H](C)CO)C(=O)c2cccc(NS(=O)(=O)c3cn(C)cn3)c2O[C@H]1CN(C)C(=O)Nc1ccc2c(c1)OCO2,0,0,-4,283*
CCC(=O)N1CC2(CCN(Cc3ccccc3Cl)CC2)c2c([nH]c3cc(OC)ccc23)[C@H]1CO,14,0,-1,0
Cc1c(/C=N/NC(=O)CNc2ccccc2)c2ccccn2c1C(=O)c1ccc(Cl)cc1,.,0,.,0
C[C@@H]1CCCCO[C@@H](CN(C)Cc2ccc(Cl)c(Cl)c2)[C@H](C)CN([C@H](C)CO)C(=O)c2cc(NS(=O)(=O)c3ccc(Cl)cc3)ccc2O1,1,0,13,.
CC(C)NC(=O)Nc1ccc2c(c1)C(=O)N([C@H](C)CO)C[C@H](C)[C@@H](CN(C)C(=O)c1ccccc1)OCCCC[C@H](C)O2,-23,0,48*,0
Cc1cccc(N2CCN(C(=O)c3cc(S(=O)(=O)N4CCCC4)cn3C)CC2)c1C,1,1,2,2
CCCC(=O)Nc1ccc2c(c1)OC[C@H](C)N(Cc1ccncc1)C[C@@H](C)[C@H](OC)CN(C)C2=O,2,1,-1,0
CCCC#Cc1ccc2c(c1)O[C@H](CN(C)C(=O)COC)[C@H](C)CN([C@H](C)CO)S2(=O)=O,5,-1,-12,0
CNC[C@H]1Oc2ncc(-c3cccc(C(=O)N(C)C)c3)cc2C(=O)N([C@@H](C)CO)C[C@H]1C,1,-2,1,-1
COc1ccccc1S(=O)(=O)N[C@H]1CC[C@H](CC(=O)N2CCN(C)CC2)O[C@@H]1CO,128*,-1,-11,0
SMILES,S100A4 inh HTS,XiGFP reactiv,DENV2 CPE rescue,E-selectin induc
C[C@H](CO)N1C[C@H](C)[C@@H](CN(C)C(=O)NC2CCCCC2)Oc2ccc(NC(=O)C3CC3)cc2C1=O,6,0,56*!,0
C[C@H]1CCCCO[C@H](CN(C)C(=O)Nc2ccc(F)cc2)[C@@H](C)CN([C@@H](C)CO)C(=O)c2cc(NS(=O)(=O)c3cccs3)ccc2O1,-5,-1,27*,0
C[C@@H]1CN([C@@H](C)CO)C(=O)Cc2cc(NC(=O)c3ccncc3)ccc2O[C@@H]1CN(C)S(C)(=O)=O,1,0,-5,37*
CN1C(=O)c2cc(NC(=O)Cc3cccs3)ccc2OC[C@H]2O[C@H](CC(=O)N[C@H]3CCN(Cc4ccccc4)C3)CC[C@@H]21,96*,0,-1,1
C[C@H]1CN([C@@H](C)CO)C(=O)c2cc(C#CC3CCCCC3)cnc2O[C@H]1CN(C)Cc1cncnc1,98*,-1,8,0
CN(C)CC#Cc1ccc([C@H]2[C@@H](CO)N3CCCCN(S(=O)(=O)c4ccccc4)C[C@@H]23)cc1,-3,0,44*,0
Cc1noc(C)c1S(=O)(=O)Nc1ccc2c(c1)C(=O)N([C@@H](C)CO)C[C@@H](C)[C@H](CN(C)S(=O)(=O)c1cn(C)cn1)OCCCC[C@@H](C)O2,-6,0,37*,.
C[C@@H]1CN([C@@H](C)CO)C(=O)c2cccc(NC(=O)c3ccncc3)c2O[C@@H]1CN(C)C(=O)Nc1ccc(F)cc1,2,0,-15,0
CCCCc1cc(=O)oc2cc(C)cc(OCC(=O)N3CCC(C(N)=O)CC3)c12,55,.,61*,.
O=C(NCC1CCCCC1)[C@H]1[C@H](CO)[C@H]2Cn3c(cccc3=O)[C@@H]1N2CCc1ccccc1,21,0,109*,0
O=[N+]([O-])c1ccc(N/N=C/c2sc(N3CCOCC3)nc2-c2ccccc2)c(S(=O)(=O)Nc2ccccc2Cl)c1,.,0,.,.
CO[C@H]1CN(C)C(=O)c2ccc(NC(=O)Nc3cc(Cl)cc(Cl)c3)cc2OC[C@H](C)NC[C@@H]1C,-5,0,-6,0
CC[C@]12c3[nH]c4cc(-c5ccco5)ccc4c3CCN1C(=O)[C@@H](CC(=O)NC(C)(C)C)C[C@@H]2C(=O)N1CCN(C(=O)C2CC2)CC1,-12,0,43*,0
